Source: PMC8112392 (Science signaling, 2021)
“Also recorded” adds a separate entry of the source. Read-outs that look alike come from different tables or passages of the source.

Assays:
Tlp10^LBD = assay: Glycan and small molecule array binding of purified Tlp10 LBD; set-up: species or system C. jejuni; conditions: for interaction of Tlp10^LBD with complex glycans: glycan array; for array: binding to Tlp10^LBD on glycan / small molecule array
Tlp10^LBD wild type [1] = target: T1, Tlp10^LBD wild type (Campylobacter jejuni, UniProt Q0PCA6); assay: biochemical; format: binding; conditions: for Kd: SPR, n = 3; for SPR: binding to Tlp10^LBD by SPR
Tlp10^LBD wild type [2] = target: T1, Tlp10^LBD wild type; format: binding; conditions: competition SPR, compounds at 10x KD
Tlp10^LBD N120A = Tlp10^LBD N120A (Campylobacter jejuni, UniProt Q0PCA6, N120A); assay: biochemical; format: binding, C. jejuni
C. jejuni 11168-O [3] = assay: μ-Slide chemotactic cell migration visualisation; format: cell-based; conditions: time-lapse imaging, 10 mM ligand
In short: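 Wild-type, Δtlp10 and complemented C. jejuni 11168-O cells are FITC-labelled. In a μ-Slide, the left reservoir holds bacterial suspension, and the right reservoir and transition zone hold PBS. Once cells near the transition zone, isoleucine or arginine is added to the right reservoir (final 10 mM). In the sequential test, arginine is added at 20 sec after partial migration toward isoleucine. Migration is recorded by time-lapse video at 40× magnification.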

Tlp10^LBD H193A = Tlp10^LBD H193A (Campylobacter jejuni, UniProt Q0PCA6, H193A); assay: biochemical; format: binding, C. jejuni
Tlp10^LBD Y70A = Tlp10^LBD Y70A (Campylobacter jejuni, UniProt Q0PCA6, Y70A); assay: biochemical; format: binding, C. jejuni
Tlp10^LBD N115A = Tlp10^LBD N115A (Campylobacter jejuni, UniProt Q0PCA6, N115A); assay: biochemical; format: binding, C. jejuni
C. jejuni 11168-O [4] = format: cell-based; conditions: nutrient-depleted chemotaxis assay, 2 mM ligand
[5] = system: C. jejuni 11168-O adherence to Caco-2, HCT116 and HCT116MUC1 cells; assay: Adherence of C. jejuni to cultured human cells with glycan competition; format: cell-based; conditions: 11168-O wild-type and Δtlp10^LBDc strains, 5 mM glycan
C. jejuni 11168-O [6] = assay: μ-Slide chemotaxis cell enumeration assay; format: cell-based; conditions: 10 mM chemoeffector
In short: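 Wild-type, Δtlp10LBD and complemented strains are harvested from MHA plates into PBS, adjusted to OD600 1 and mixed 1:1 (vol:vol) with 1% LMT. The opposite μ-Slide reservoir holds chemoeffector (final 10 mM) in LMT (final 0.35%). Slides are incubated 3 h at 42°C, microaerobic. Cells in the chemoeffector reservoir are enumerated by viable count. Three biological repeats are run, each in triplicate.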

C. jejuni 11168-O [7] = assay: Biofilm assay; format: cell-based; conditions: 10 mM galactose
[8] = KD Tlp10^LBD Wild-type, Table 2, mean ± s.d.
[9] = KD, wild-type Tlp10^LBD, mean ± SD
[10] = read-out: KD Tlp10^LBD Wild-type, Table 2, mean ± s.d.
[11] = read-out: KD Tlp10^LBD N120A, SPR, mean ± s.d., n = 3
[12] = read-out: KD Tlp10^LBD H193A, SPR, mean ± s.d., n = 3
[13] = read-out: KD Tlp10^LBD Y70A, SPR, mean ± s.d., n = 3
[14] = read-out: KD Tlp10^LBD N115A, SPR, mean ± s.d., n = 3

Row | Compound | Kd (Tlp10^LBD wild type [1]; [8]) [µM] | Kd (Tlp10^LBD wild type [1]; [9]) [µM] | SPR (Tlp10^LBD wild type [1]) | ligand-binding site on Tlp10^LBD (Tlp10^LBD wild type [2]) | Kd (Tlp10^LBD N120A) [µM] | Kd (Tlp10^LBD H193A) [µM] | array (Tlp10^LBD) | Kd (Tlp10^LBD Y70A) [µM] | Kd (Tlp10^LBD N115A) [µM] | Tlp10-mediated chemotactic response type (C. jejuni 11168-O [4]) | migration of Δtlp10^LBD strain towards ligand compared to wild-type (C. jejuni 11168-O [4]) | migration of Δtlp10^LBD cells toward ligand compared with wild-type (C. jejuni 11168-O [6]) | also measured
1 | CC(=O)N[C@@H](C=O)[C@@H](O[C@@H]1O[C@H](CO)[C@H](O)[C@H](O)[C@H]1O)[C@H](O[C@@H]1O[C@@H](C)[C@@H](O)[C@@H](O)[C@@H]1O)[C@H](O)CO [Lewis^a antigen] |  |  |  |  |  |  |  |  |  |  |  |  | interaction of Tlp10^LBD with complex glycans (Tlp10^LBD): interacted
2 | N=C(N)NCCC[C@H](N)C(=O)O [arginine] | 27.9 ± 3 | 27.9 ± 3 | + | site A | 50.1 ± 8 | 29 ± 8 | + | 19.1 ± 12 | 41.9 ± 12 | repellent response | increase in migration |  | Tlp10-mediated chemotactic response type (C. jejuni 11168-O [3]): chemorepellent response
3 | N[C@@H](CC(=O)O)C(=O)O [aspartate] | 32.3 ± 10 | 32.3 ± 10 | + | both site A and site B with a preference for site B | 48 ± 7 | 30.9 ± 9 | + | 38.9 ± 11 | 29.5 ± 8 | attractants |  |  | 
4 | C[C@H](O)[C@@H](O)[C@@H](O)[C@H](O)C=O [fucose] | 30 ± 4.1 | 30 ± 4.1 | + | site B | 19.2 ± 4 | 28 ± 3 | + | 34 ± 7 | 22 ± 2 | attractants |  | decreased | effect on adherence to all cell lines tested [5]: suppressed the adherence; also recorded: less effective than that by galactose; Tlp10-mediated chemotactic response type (C. jejuni 11168-O [6]): attractant response
5 | O=C[C@H](O)[C@@H](O)[C@@H](O)[C@H](O)CO [galactose] |  |  | + | site B |  |  | + |  |  | repellent | One-log increase in migration | increased | effect on adherence to all cell lines tested [5]: suppressed the adherence; Tlp10-mediated chemotactic response type (C. jejuni 11168-O [6]): repellent response; reduction of biofilm formation compared to untreated cells (C. jejuni 11168-O [7]; wild-type C. jejuni 11168-O): up to 46%; change in biofilm formation (C. jejuni 11168-O [7]; Δtlp10^LBD mutant): no significant change
6 | CC[C@H](C)[C@H](N)C(=O)O [isoleucine] | 37.9 ± 7 | 37.9 ± 7 | + | site A | 51.2 ± 1.2 | 30.8 ± 7 | + | 28.1 ± 6 | 48.1 ± 5 | attractants |  |  | Tlp10-mediated chemotactic response type (C. jejuni 11168-O [3]): chemoattractant response
7 | O=C(O)CC(O)C(=O)O (stereo not shown) [malate] | 168 ± 19 | 168 ± 19 | + | site B | 215 ± 31 | 161 ± 23 |  | 184 ± 14 | 176 ± 10 | attractants |  |  | 
8 | OC[C@H]1OC(O)[C@@H](O)[C@@H](O)[C@@H]1O (stereo partly shown) [mannose] | 39.6 ± 9 | 39.6 ± 9 | + | site B | 46.4 ± 12 | 32.1 ± 12 | + | 43.3 ± 3 | 52.1 ± 10 | attractants |  | decreased | Tlp10-mediated chemotactic response type (C. jejuni 11168-O [6]): attractant response
9 | c1ncc2nc[nH]c2n1 [purine] | 21 ± 6 | 21 ± 6 | + | site A | 34 ± 3 | 19 ± 2 | + | 16 ± 1 | 29 ± 8 |  | not significantly affected |  | 
10 | CC(=O)N[C@H]1[C@H]([C@H](O)[C@H](O)CO)OC(O)(C(=O)O)C[C@@H]1O (stereo partly shown) [sialic acid] | 29.3 ± 6.9 | 29.3 ± 6.9 | + | site B | 37.1 ± 6 | 20.4 ± 9 | + | 24.1 ± 7 | 34.9 ± 13 |  |  | No significant differences | 
11 | Cc1ncc(C[n+]2csc(CCO)c2C)c(N)n1 [thiamine] | 59.4 ± 13 | 59.4 ± 13 | + | both site A and site B with a preference for site B | 58.3 ± 9 | 50.6 ± 6 | + | 62 ± 17 | 49.2 ± 10 | repellent response | increase in migration |  | 
12 | O=C(O)CCC(=O)C(=O)O [α-ketoglutarate] |  |  | + | site A |  |  |  |  |  |  | not significantly affected |  | Kd (Tlp10^LBD wild type [1]; wild-type Tlp10^LBD, mean ± SD): 403 ± 13 µM; Kd (Tlp10^LBD wild type [1]; [10]): 403 ± 13 µM; Kd (Tlp10^LBD N120A; [11]): 580 ± 43 µM; Kd (Tlp10^LBD H193A; [12]): 370 ± 63 µM; Kd (Tlp10^LBD Y70A; [13]): 385 ± 40 µM; Kd (Tlp10^LBD N115A; [14]): 630 ± 27 µM
13 | Fucα1–2Galβ1–3GalNAcβ1–4(Neu5Acα2–3) Galβ1–4Glc [human ganglioside GM1] |  |  |  |  |  |  |  |  |  |  |  |  | interaction of Tlp10^LBD with complex glycans (Tlp10^LBD): interacted
14 | fumarate |  |  | + | site A |  |  | + |  |  | attractants |  |  | Kd (Tlp10^LBD wild type [1]; wild-type Tlp10^LBD, mean ± SD): 282 ± 68 µM; Kd (Tlp10^LBD wild type [1]; [10]): 282 ± 68 µM; Kd (Tlp10^LBD N120A; [11]): 317 ± 34 µM; Kd (Tlp10^LBD H193A; [12]): 213 ± 59 µM; Kd (Tlp10^LBD Y70A; [13]): 185 ± 25 µM; Kd (Tlp10^LBD N115A; [14]): 242 ± 30 µM
15 | rhamnose |  |  | + | site B |  |  | + |  |  |  | not significantly affected | No significant differences | Kd (Tlp10^LBD wild type [1]; [10]): 11.1 ± 2 µM; Kd (Tlp10^LBD N120A; [11]): 17.9 ± 3.7 µM; Kd (Tlp10^LBD H193A; [12]): 9.8 ± 0.95 µM; Kd (Tlp10^LBD Y70A; [13]): 8.2 ± 3 µM; Kd (Tlp10^LBD N115A; [14]): 18.2 ± 1.9 µM
